The nature of experiment [1]: Her2 expression decrease, cell viability multiplex – SKBR3 breast tumor cells, AlphaScreen, ATP viability, primary screen (AID 461;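 active means Her2 level under about 52% in both replicate screens, with viability over 70% of control, limit read from the data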;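 on Her2 level: lower value means less Her2 protein in the cells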;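 on viability: percent of carrier control wells set as 100% viability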). The following applies: SKBR3 Her2 protein level, 18-24 h, measured here: SKBR3 viability, ATP luminescence, at 10 µM. For orientation: Alpha assays give light when donor and acceptor beads are brought close together.
In experiment [2] the target is Receptor tyrosine-protein kinase erbB-2 (Homo sapiens) (UniProt P04626). The experiment is described as above. The following applies: 18-24 h, at 10 µM, stronger effect = lower value.
Sequence of Receptor tyrosine-protein kinase erbB-2 (Homo sapiens) (P04626 whole entry, looked up): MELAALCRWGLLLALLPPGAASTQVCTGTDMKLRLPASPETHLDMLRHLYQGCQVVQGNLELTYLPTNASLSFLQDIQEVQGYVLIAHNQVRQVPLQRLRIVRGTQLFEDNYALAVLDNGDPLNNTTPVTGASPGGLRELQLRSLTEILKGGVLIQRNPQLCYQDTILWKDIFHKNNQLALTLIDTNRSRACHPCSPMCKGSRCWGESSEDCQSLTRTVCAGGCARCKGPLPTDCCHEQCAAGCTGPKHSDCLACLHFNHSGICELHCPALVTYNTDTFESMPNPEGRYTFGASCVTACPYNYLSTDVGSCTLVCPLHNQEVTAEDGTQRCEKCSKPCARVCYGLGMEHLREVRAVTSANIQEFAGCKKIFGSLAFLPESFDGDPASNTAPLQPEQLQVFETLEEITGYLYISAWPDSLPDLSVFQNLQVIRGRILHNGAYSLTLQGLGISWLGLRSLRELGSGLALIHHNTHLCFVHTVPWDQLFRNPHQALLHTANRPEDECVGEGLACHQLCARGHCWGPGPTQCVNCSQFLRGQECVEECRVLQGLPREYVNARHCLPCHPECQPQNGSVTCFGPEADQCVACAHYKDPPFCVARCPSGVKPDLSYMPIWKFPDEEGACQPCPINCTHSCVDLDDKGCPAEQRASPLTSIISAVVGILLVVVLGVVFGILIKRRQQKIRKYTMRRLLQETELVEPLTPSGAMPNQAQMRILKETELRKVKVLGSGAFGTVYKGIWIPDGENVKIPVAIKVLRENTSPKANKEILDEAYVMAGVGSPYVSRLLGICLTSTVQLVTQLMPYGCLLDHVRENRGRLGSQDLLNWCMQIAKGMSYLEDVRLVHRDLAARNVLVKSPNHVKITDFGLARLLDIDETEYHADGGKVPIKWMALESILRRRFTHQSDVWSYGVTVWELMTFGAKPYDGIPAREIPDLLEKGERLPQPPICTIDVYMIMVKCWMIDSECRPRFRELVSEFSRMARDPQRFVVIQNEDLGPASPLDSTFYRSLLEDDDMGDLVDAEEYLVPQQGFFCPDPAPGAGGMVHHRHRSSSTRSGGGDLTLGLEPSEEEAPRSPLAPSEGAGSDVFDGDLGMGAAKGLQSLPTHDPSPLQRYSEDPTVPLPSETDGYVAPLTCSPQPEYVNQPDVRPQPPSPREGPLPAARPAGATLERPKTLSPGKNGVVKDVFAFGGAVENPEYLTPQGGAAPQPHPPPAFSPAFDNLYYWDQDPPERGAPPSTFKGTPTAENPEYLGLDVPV
Experiment [3] can be described thus: reduced viability of SK-BR-3 breast cancer cells – cell-based, 24 h, human, pilot screen (AID 572).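 Further: compound exposure lasted between 18 and 24 h rather than exactly 24 h; 100% = carrier-treated control wells.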 The following applies: SK-BR-3 viability, CellTiter-Glo luminescence, at 10 µM, stronger effect = lower value.
Experiment [4] is described as follows: HUVEC growth inhibition – cell-based, human, primary screen (AID 575;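 active means viability at or below 30% in both replicate assays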;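 further: 100% = median of untreated cell wells with 0.1% DMSO on each plate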). The following applies: HUVEC proliferation, CellTiter-Glo luminescence, 72 h; at 10 µM; stronger effect = lower value. The essentials:
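material = primary HUVEC, no more than 12 passages | input = 1250 cells per well | controls = vehicle and MePR control wells | measured by = CTG luminescence | times = 72 h compound incubation | format = collagen-coated 384-well format | read-out = % viability vs DMSO wells | doses = single 10 µM dose, 0.1% DMSO, from 5x medium stock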
(ATP-based viability assays read luminescence as a measure of living cells.)

The nature of experiment [5]: H69AR cell proliferation blockers – human, duplicate replicates, primary screen (AID 580;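 active means viability at or under a set limit in both replicates, limit being median viability minus 3 SD, cut at about 48% in these data, passing the limit was not always enough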;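 further: 100% = mean luminescence of untreated wells and 0% = no signal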). To be noted: H69AR lung tumor cells viability, ATP luminescence, 72 h; at 10 µM; stronger effect = lower value.
Experiment [6] in a line: MRP1 drug-resistance reversers in H69AR cells – cell-based, doxorubicin co-treatment, pilot screen (AID 601;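 active means viability loss from added drug above about 55%, and viability with drug at most 40%, in both replicates, limit read from the data, passing the limit was not always enough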). The following applies: CellTiter-Glo, 72 h, at 10 µM; for differential viability (reversal): stronger effect = higher value.
Experiment [7] is described as follows: yeast transport mutant growth inhibition pilot in 384-well plates, post-Golgi transport modulator project (AID 636; in the data active means inhibition above about 31%). To be noted: absorbance 615 nm, about 18 h, stronger effect = higher value.
Experiment [8] can be described thus: growth suppression of yeast trafficking mutant, preliminary HTS, modulators of trafficking downstream of Golgi apparatus project, 1536-format plate, OD 615 nm (AID 637; in the data active means inhibition above about 30%). The following applies: yeast transport mutant growth, absorbance 615 nm, 18 h; stronger effect = higher value.
[9] abbreviates: H69AR cells + 2 uM doxorubicin, measured here: viability with 2 uM doxorubicin, stronger effect = lower value.
The mark [10] stands for this setting: H69AR cells, compound alone cytotoxicity.

Here are results for 16 compounds from PubChem BioAssay.

Activity calls are given as the source filed them.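 How the source made its calls, unless noted: active means viability at or below 10% of carrier control in both of two separate runs; inconclusive means viability at or below 10% in only one of the two runs; inactive means the rest.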

The viability is a read-out of living cells in per cent, often relative to untreated cells. The inhibition is the drop in the measured response relative to a control, in per cent. For `COCC(=O)N(Cc1ccc(OC)cc1)Cc1nc2ccccc2c(=O)[nH]1`, the viability in experiment [1] was 126%; in experiment [3] it was 126% (inactive); in experiment [4], 83.6% (inactive); in experiment [5], 86.2% (inactive); in experiment [6] (setting [9]) it was 100%; in experiment [6] (setting [10]), 86.2%. The Her2 level in experiment [2] was 108% (inactive). The differential viability (reversal) in experiment [6] (H69AR cells + 2 uM doxorubicin) was -13.9% (inactive). Besides, the inhibition in experiment [7] is -5.66% (inactive); in experiment [8], 5% (inactive).

Take `Cc1ccc(S(=O)(=O)N2CCC(C(=O)NCCN3CCCCCC3)CC2)cc1`: the viability is 91% in experiment [1]; 91% (inactive) in experiment [3]; 108% (inactive) in experiment [4]; 103% (inactive) in experiment [5]; 84.6% in experiment [6] (setting [9]); 103% in experiment [6] (setting [10]). Moreover, the Her2 level in experiment [2] was 93.5% (inactive). Besides, in experiment [6] (H69AR cells + 2 uM doxorubicin), the differential viability (reversal) is 18.1% (inactive). In addition, the values for the inhibition in experiment [7] and in experiment [8] were 0.13% (inactive) and 2.13% (inactive), respectively.

Regarding `FC(F)(F)c1cc(-c2ccccc2)nc(N2CCCCC2)n1`, the viability in experiment [1] is 101%; in experiment [3] it was 101% (inactive); in experiment [4], 101% (inactive); in experiment [5], 98.1% (inactive); in experiment [6] (setting [9]), 101%; in experiment [6] (setting [10]), 98.1%. Also, the Her2 level in experiment [2] is 102% (inactive). The differential viability (reversal) in experiment [6] (H69AR cells + 2 uM doxorubicin) was -3% (inactive). Besides, the inhibition was -4.53% (inactive) in experiment [7] and 5.57% (inactive) in experiment [8].

On to `COc1cccc(Nc2cc(C)nc3ccccc23)c1`, for which the viability in experiment [1] was 77%; in experiment [3] it was 77% (inactive); in experiment [4], 85.4% (inactive); in experiment [5] it was 74.4% (inactive); in experiment [6] (setting [9]), 75.4%; in experiment [6] (setting [10]), 74.4%. Besides, the Her2 level in experiment [2] is 83% (inactive). Besides, the differential viability (reversal) in experiment [6] (H69AR cells + 2 uM doxorubicin) was -1.05% (inactive). For the same compound, the inhibition in experiment [7] is -4.4% (inactive); in experiment [8], 1.11% (inactive).

As for `COc1ccc(N(CC(=O)N2CCN(Cc3ccc4c(c3)OCO4)CC2)S(C)(=O)=O)cc1OC`, the viability is 106% in experiment [1]; 106% (inactive) in experiment [3]; 108% (inactive) in experiment [4]; 96.2% (inactive) in experiment [5]; 86.2% in experiment [6] (setting [9]); 96.2% in experiment [6] (setting [10]). Besides, in experiment [2], the Her2 level is 89.5% (inactive). In addition, the differential viability (reversal) in experiment [6] (H69AR cells + 2 uM doxorubicin) was 9.96% (inactive). For the same compound, the inhibition is -8.67% (inactive) in experiment [7] and -2.58% (inactive) in experiment [8].

On to `CC(=O)NCCn1ccc2ccccc21`, for which the viability in experiment [1] is 117%; in experiment [3] it was 117% (inactive); in experiment [4], 96.4% (inactive); in experiment [5], 91.7% (inactive); in experiment [6] (setting [9]), 95.5%; in experiment [6] (setting [10]) it was 91.7%. The Her2 level in experiment [2] was 106% (inactive). In addition, the differential viability (reversal) in experiment [6] (H69AR cells + 2 uM doxorubicin) is -3.84% (inactive). Moreover, the inhibition in experiment [7] is -4.13% (inactive); in experiment [8] it was 3.93% (inactive).

In the case of `COc1ccccc1NC(=O)c1ccc(NC(=O)CSc2nnnn2C)cc1`, the viability is 92% in experiment [1]; 92% (inactive) in experiment [3]; 84% (inactive) in experiment [4]; 13.1% (active) in experiment [5]; 38.7% in experiment [6] (setting [9]); 13.1% in experiment [6] (setting [10]). Besides, in experiment [2], the Her2 level was 96% (inactive). The differential viability (reversal) in experiment [6] (H69AR cells + 2 uM doxorubicin) is -25.5% (inactive). Further, the inhibition in experiment [7] is -6% (inactive); in experiment [8], -2.13% (inactive).

In the case of `C#CCSc1nnc(-c2ccccc2)c(=O)[nH]1`, the viability is 92.5% in experiment [1]; 92.5% (inactive) in experiment [3]; 89.4% (inactive) in experiment [4]; 94.7% (inactive) in experiment [5]; 91.5% in experiment [6] (setting [9]); 94.7% in experiment [6] (setting [10]). For the same compound, the Her2 level in experiment [2] is 91% (inactive). Further, in experiment [6] (H69AR cells + 2 uM doxorubicin), the differential viability (reversal) is 3.12% (inactive). The results for the inhibition in experiment [7] and in experiment [8] were -3.92% (inactive) and -5.9% (inactive), respectively.

As to `CCOC(=O)COc1ccc(S(=O)(=O)Nc2ccc3c(c2)OCO3)cc1`, the viability in experiment [1] was 164%; in experiment [3], 164% (inactive); in experiment [4], 10.4% (active); in experiment [5], 91% (inactive); in experiment [6] (setting [9]) it was 92.1%; in experiment [6] (setting [10]), 91%. The Her2 level in experiment [2] was 113% (inactive). The differential viability (reversal) in experiment [6] (H69AR cells + 2 uM doxorubicin) is -1.11% (inactive). The inhibition in experiment [7] was -4.21% (inactive); in experiment [8] it was 9.02% (inactive).

With `COc1ccc2cc(C(=O)NCc3ccco3)c(=Nc3ccc(C(=O)O)cc3)oc2c1`, the viability in experiment [1] is 68%; in experiment [3], 68% (inactive); in experiment [4] it was 77.4% (inactive); in experiment [5] it was 55% (inactive); in experiment [6] (setting [9]), 69.1%; in experiment [6] (setting [10]), 55%. The Her2 level in experiment [2] was 83% (inactive). For the same compound, in experiment [6] (H69AR cells + 2 uM doxorubicin), the differential viability (reversal) was -14.1% (inactive). Further, the inhibition in experiment [7] was -5% (inactive); in experiment [8] it was -1% (inactive).

`Cc1ccc(C(C)C)c(OCCn2c(=O)oc3ccccc32)c1`: the viability was 89% in experiment [1]; 89% (inactive) in experiment [3]; 87.9% (inactive) in experiment [4]; 95.8% (inactive) in experiment [5]; 82.3% in experiment [6] (setting [9]); 95.8% in experiment [6] (setting [10]). Besides, the Her2 level in experiment [2] was 133% (inactive). In addition, the differential viability (reversal) in experiment [6] (H69AR cells + 2 uM doxorubicin) was 13.5% (inactive). The inhibition is 0.79% (inactive) in experiment [7] and -3.83% (inactive) in experiment [8].

On to `Cc1ccc(S(=O)(=O)C2(C(=O)NC3CCCC3)CC2)cc1`, for which the viability in experiment [1] was 148%; in experiment [3] it was 148% (inactive); in experiment [4], 104% (inactive); in experiment [5], 97.1% (inactive); in experiment [6] (setting [9]) it was 87.8%; in experiment [6] (setting [10]), 97.1%. Besides, the Her2 level in experiment [2] was 87.5% (inactive). Further, the differential viability (reversal) in experiment [6] (H69AR cells + 2 uM doxorubicin) was 9.32% (inactive). For the same compound, the inhibition is -2.34% (inactive) in experiment [7] and -2.22% (inactive) in experiment [8].

As to `CCc1nnc(NC(=O)CN2CCN(c3ccccc3OC)CC2)s1`, the viability in experiment [1] was 99.5%; in experiment [3] it was 99.5% (inactive); in experiment [4] it was 64.9% (inactive); in experiment [5], 50.7% (inactive); in experiment [6] (setting [9]), 25.2%; in experiment [6] (setting [10]) it was 50.7%. In addition, the Her2 level in experiment [2] is 89% (inactive). The differential viability (reversal) in experiment [6] (H69AR cells + 2 uM doxorubicin) was 25.5% (inactive). Further, the values for the inhibition in experiment [7] and in experiment [8] were -0.39% (inactive) and -5.56% (inactive), respectively.

With `COCCOC(=O)c1c(C)oc2ccc(NS(=O)(=O)c3ccc(F)cc3)cc12`, the viability in experiment [1] was 85.5%; in experiment [3], 85.5% (inactive); in experiment [4] it was 93% (inactive); in experiment [5] it was 90.5% (inactive); in experiment [6] (setting [9]) it was 95.2%; in experiment [6] (setting [10]) it was 90.5%. Besides, the Her2 level in experiment [2] is 90.5% (inactive). Besides, the differential viability (reversal) in experiment [6] (H69AR cells + 2 uM doxorubicin) is -4.71% (inactive). Besides, the inhibition in experiment [7] was -2.43% (inactive); in experiment [8], 2.7% (inactive).

As for `Cc1ccc(Cc2c(C)nc3c(C(=O)O)cnn3c2C)cc1`, the viability in experiment [1] is 93.5%; in experiment [3] it was 93.5% (inactive); in experiment [4], 85.5% (inactive); in experiment [5] it was 91.9% (inactive); in experiment [6] (setting [9]), 102%; in experiment [6] (setting [10]) it was 91.9%. For the same compound, the Her2 level in experiment [2] was 114% (inactive). In addition, in experiment [6] (H69AR cells + 2 uM doxorubicin), the differential viability (reversal) is -10.4% (inactive). For the same compound, the inhibition in experiment [7] was -4.34% (inactive); in experiment [8] it was -5.17% (inactive).

On to `COc1cc2nc(C3CCC3)n(NC(=O)C3CCCC(OC)C3)c(=O)c2cc1OC` (stereo not given), for which the viability in experiment [1] was 100%; in experiment [3], 100% (inactive); in experiment [4], 117% (inactive); in experiment [5] it was 92.2% (inactive); in experiment [6] (setting [9]), 97.5%; in experiment [6] (setting [10]) it was 92.2%. Further, the Her2 level in experiment [2] is 110% (inactive). Moreover, the differential viability (reversal) in experiment [6] (H69AR cells + 2 uM doxorubicin) is -5.31% (inactive). Moreover, the inhibition is -9.86% (inactive) in experiment [7] and -0.67% (inactive) in experiment [8].
